In ChEMBL document CHEMBL1275486, “Kinetic characterization of VIM-7, a divergent member of the VIM metallo-beta-lactamase family” (Antimicrob Agents Chemother, 2008):

Tests used:
Details in all cases: 81-11963
[1] = tested on: CC(=O)OCC1=C(C(=O)O)N2C(=O)[C@@H](NC(=O)Cc3cccs3)[C@H]2SC1; experiment: (§1) Activity of Pseudomonas aeruginosa beta-lactamase VIM-2 by spectrophotometry
Method in brief: (§2)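 Recombinant enzyme was expressed in E. coli BL21(DE3) from pET-26b and purified from the periplasm to >99%, with concentration taken from A280. Hydrolysis was followed spectrophotometrically at 25°C in 50 mM sodium cacodylate pH 7.0 with 100 μM ZnCl2 and 0.1 mg/ml BSA. Km and kcat came from initial velocity versus substrate concentration. Some Km values were taken as competitive Ki against nitrocefin reporter.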

[2] = tested on: CC(C)(O/N=C(\C(=O)N[C@@H]1C(=O)N2C(C(=O)[O-])=C(C[n+]3ccccc3)CS[C@H]12)c1csc(N)n1)C(=O)O; experiment: as §1; method in brief: as §2
[3] = tested on: CC1(C)S[C@@H]2[C@H](NC(=O)C(C(=O)O)c3ccccc3)C(=O)N2[C@H]1C(=O)O; experiment: as §1; method in brief: as §2
[4] = tested on: CC1(C)S[C@@H]2[C@H](NC(=O)Cc3ccccc3)C(=O)N2[C@H]1C(=O)O; experiment: as §1; method in brief: as §2
[5] = tested on: CC1(C)S[C@@H]2[C@H](NC(=O)[C@H](N)c3ccccc3)C(=O)N2[C@H]1C(=O)O; experiment: as §1; method in brief: as §2
[6] = tested on: CC1(C)S[C@@H]2[C@H](NC(=O)[C@H](NC(=O)N3CCNC3=O)c3ccccc3)C(=O)N2[C@H]1C(=O)O; experiment: as §1; method in brief: as §2
[7] = tested on: CC1(C)[C@H](C(=O)O)N2C(=O)C[C@H]2S1(=O)=O; experiment: as §1; method in brief: as §2
[8] = tested on: CCN1CCN(C(=O)N[C@@H](C(=O)N[C@@H]2C(=O)N3[C@@H]2SC(C)(C)[C@@H]3C(=O)O)c2ccccc2)C(=O)C1=O; experiment: as §1; method in brief: as §2
[9] = tested on: CO/N=C(\C(=O)N[C@@H]1C(=O)N2C(C(=O)O)=C(COC(C)=O)CS[C@H]12)c1csc(N)n1; experiment: as §1; method in brief: as §2
[10] = tested on: CO/N=C(\C(=O)N[C@@H]1C(=O)N2C(C(=O)O)=C(COC(N)=O)CS[C@H]12)c1ccco1; experiment: as §1; method in brief: as §2
[11] = tested on: CO/N=C(\C(=O)N[C@@H]1C(=O)N2C(C(=O)[O-])=C(C[N+]3(C)CCCC3)CS[C@H]12)c1csc(N)n1; experiment: as §1; method in brief: as §2
[12] = tested on: CO[C@@]1(NC(=O)C(C(=O)O)c2ccc(O)cc2)C(=O)N2C(C(=O)O)=C(CSc3nnnn3C)CO[C@@H]21; experiment: as §1; method in brief: as §2
[13] = tested on: CO[C@@]1(NC(=O)Cc2cccs2)C(=O)N2C(C(=O)O)=C(COC(N)=O)CS[C@@H]21; experiment: as §1; method in brief: as §2
[14] = tested on: C[C@@H](O)[C@H]1C(=O)N2C(C(=O)O)=C(S[C@@H]3CN[C@H](C(=O)N(C)C)C3)[C@H](C)[C@H]12; experiment: as §1; method in brief: as §2
[15] = tested on: C[C@@H](O)[C@H]1C(=O)N2C(C(=O)O)=C(S[C@@H]3CN[C@H](C(=O)Nc4cccc(C(=O)O)c4)C3)[C@H](C)[C@H]12; experiment: as §1; method in brief: as §2
[16] = tested on: C[C@H]1[C@H](NC(=O)/C(=N\OC(C)(C)C(=O)O)c2csc(N)n2)C(=O)N1S(=O)(=O)O; experiment: as §1; method in brief: as §2
[17] = tested on: C[C@]1(Cn2ccnn2)[C@H](C(=O)O)N2C(=O)C[C@H]2S1(=O)=O; experiment: as §1; method in brief: as §2
[18] = tested on: Cc1onc(-c2ccccc2Cl)c1C(=O)N[C@@H]1C(=O)N2[C@@H]1SC(C)(C)[C@@H]2C(=O)O; experiment: as §1; method in brief: as §2
[19] = tested on: O=C(Cc1cccs1)N[C@@H]1C(=O)N2C(C(=O)O)=C(/C=C/c3ccc([N+](=O)[O-])cc3[N+](=O)[O-])CS[C@H]12; experiment: as §1; method in brief: as §2
[20] = tested on: O=C(Cc1cccs1)N[C@@H]1C(=O)N2C(C(=O)[O-])=C(C[n+]3ccccc3)CS[C@H]12; experiment: as §1; method in brief: as §2
[21] = tested on: O=C(O)[C@H]1/C(=C/CO)O[C@@H]2CC(=O)N21; experiment: as §1; method in brief: as §2
[22] = tested on: CC(=O)OCC1=C(C(=O)O)N2C(=O)[C@@H](NC(=O)Cc3cccs3)[C@H]2SC1; experiment: (§3) Ratio of Kcat to Km for Pseudomonas aeruginosa beta-lactamase VIM-2 by spectrophotometry; method in brief: as §2
[23] = tested on: CC(C)(O/N=C(\C(=O)N[C@@H]1C(=O)N2C(C(=O)[O-])=C(C[n+]3ccccc3)CS[C@H]12)c1csc(N)n1)C(=O)O; experiment: as §3; method in brief: as §2
[24] = tested on: CC1(C)S[C@@H]2[C@H](NC(=O)C(C(=O)O)c3ccccc3)C(=O)N2[C@H]1C(=O)O; experiment: as §3; method in brief: as §2
[25] = tested on: CC1(C)S[C@@H]2[C@H](NC(=O)Cc3ccccc3)C(=O)N2[C@H]1C(=O)O; experiment: as §3; method in brief: as §2
[26] = tested on: CC1(C)S[C@@H]2[C@H](NC(=O)[C@H](N)c3ccccc3)C(=O)N2[C@H]1C(=O)O; experiment: as §3; method in brief: as §2
[27] = tested on: CC1(C)S[C@@H]2[C@H](NC(=O)[C@H](NC(=O)N3CCNC3=O)c3ccccc3)C(=O)N2[C@H]1C(=O)O; experiment: as §3; method in brief: as §2
[28] = tested on: CC1(C)[C@H](C(=O)O)N2C(=O)C[C@H]2S1(=O)=O; experiment: as §3; method in brief: as §2
[29] = tested on: CCN1CCN(C(=O)N[C@@H](C(=O)N[C@@H]2C(=O)N3[C@@H]2SC(C)(C)[C@@H]3C(=O)O)c2ccccc2)C(=O)C1=O; experiment: as §3; method in brief: as §2
[30] = tested on: CO/N=C(\C(=O)N[C@@H]1C(=O)N2C(C(=O)O)=C(COC(C)=O)CS[C@H]12)c1csc(N)n1; experiment: as §3; method in brief: as §2
[31] = tested on: CO/N=C(\C(=O)N[C@@H]1C(=O)N2C(C(=O)O)=C(COC(N)=O)CS[C@H]12)c1ccco1; experiment: as §3; method in brief: as §2
[32] = tested on: CO/N=C(\C(=O)N[C@@H]1C(=O)N2C(C(=O)[O-])=C(C[N+]3(C)CCCC3)CS[C@H]12)c1csc(N)n1; experiment: as §3; method in brief: as §2
[33] = tested on: CO[C@@]1(NC(=O)C(C(=O)O)c2ccc(O)cc2)C(=O)N2C(C(=O)O)=C(CSc3nnnn3C)CO[C@@H]21; experiment: as §3; method in brief: as §2
[34] = tested on: CO[C@@]1(NC(=O)Cc2cccs2)C(=O)N2C(C(=O)O)=C(COC(N)=O)CS[C@@H]21; experiment: as §3; method in brief: as §2
[35] = tested on: C[C@@H](O)[C@H]1C(=O)N2C(C(=O)O)=C(S[C@@H]3CN[C@H](C(=O)N(C)C)C3)[C@H](C)[C@H]12; experiment: as §3; method in brief: as §2
[36] = tested on: C[C@@H](O)[C@H]1C(=O)N2C(C(=O)O)=C(S[C@@H]3CN[C@H](C(=O)Nc4cccc(C(=O)O)c4)C3)[C@H](C)[C@H]12; experiment: as §3; method in brief: as §2
[37] = tested on: C[C@]1(Cn2ccnn2)[C@H](C(=O)O)N2C(=O)C[C@H]2S1(=O)=O; experiment: as §3; method in brief: as §2
[38] = tested on: Cc1onc(-c2ccccc2Cl)c1C(=O)N[C@@H]1C(=O)N2[C@@H]1SC(C)(C)[C@@H]2C(=O)O; experiment: as §3; method in brief: as §2
[39] = tested on: O=C(Cc1cccs1)N[C@@H]1C(=O)N2C(C(=O)O)=C(/C=C/c3ccc([N+](=O)[O-])cc3[N+](=O)[O-])CS[C@H]12; experiment: as §3; method in brief: as §2
[40] = tested on: O=C(Cc1cccs1)N[C@@H]1C(=O)N2C(C(=O)[O-])=C(C[n+]3ccccc3)CS[C@H]12; experiment: as §3; method in brief: as §2
[41] = tested on: O=C(O)[C@H]1/C(=C/CO)O[C@@H]2CC(=O)N21; experiment: as §3; method in brief: as §2

## Beta-lactamase VIM-2 (Pseudomonas aeruginosa) (from UniProt Q9K2N0)
[1]
  Km: 11 µM
  kcat: 130 s⁻¹
[2]
  Km: 72 µM
  kcat: 3.6 s⁻¹
[3]
  Km: 205 µM
  kcat: 185 s⁻¹
[4]
  Km: 70 µM
  kcat: 280 s⁻¹
[5]
  Km: 90 µM
  kcat: 125 s⁻¹
[6]
  Km: 200 µM
  kcat: 200 s⁻¹
[7]
  Km: 320 µM
  kcat: 23 s⁻¹
[8]
  Km: 125 µM
  kcat: 300 s⁻¹
[9]
  Km: 12 µM
  kcat: 70 s⁻¹
[10]
  Km: 20 µM
  kcat: 8 s⁻¹
[11]
  Km: > 400 µM
  kcat: > 40 s⁻¹
[12]
  Km: 55 µM
  kcat: 90 s⁻¹
[13]
  Km: 13 µM
  kcat: 15 s⁻¹
[14]
  Km: 2 µM
  kcat: 5 s⁻¹
[15]
  Km: 9 µM
  kcat: 0.2 s⁻¹
[16]
  Km: > 1000 µM
  kcat: < 0.01 s⁻¹
[17]
  Km: 875 µM
  kcat: 28 s⁻¹
[18]
  Km: 250 µM
  kcat: 350 s⁻¹
[19]
  Km: 18 µM
  kcat: 770 s⁻¹
[20]
  Km: 50 µM
  kcat: 140 s⁻¹
[21]
  Km: > 5000 µM
  kcat: 5.4 s⁻¹
[22]
  kcat/Km: 1.2e+07 M⁻¹ s⁻¹
[23]
  kcat/Km: 50000 M⁻¹ s⁻¹
[24]
  kcat/Km: 900000 M⁻¹ s⁻¹
[25]
  kcat/Km: 4e+06 M⁻¹ s⁻¹
[26]
  kcat/Km: 1.4e+06 M⁻¹ s⁻¹
[27]
  kcat/Km: 1e+06 M⁻¹ s⁻¹
[28]
  kcat/Km: 72000 M⁻¹ s⁻¹
[29]
  kcat/Km: 2.4e+06 M⁻¹ s⁻¹
[30]
  kcat/Km: 5.8e+06 M⁻¹ s⁻¹
[31]
  kcat/Km: 400000 M⁻¹ s⁻¹
[32]
  kcat/Km: 100000 M⁻¹ s⁻¹
[33]
  kcat/Km: 1.6e+06 M⁻¹ s⁻¹
[34]
  kcat/Km: 1.2e+06 M⁻¹ s⁻¹
[35]
  kcat/Km: 2.5e+06 M⁻¹ s⁻¹
[36]
  kcat/Km: 22000 M⁻¹ s⁻¹
[37]
  kcat/Km: 32000 M⁻¹ s⁻¹
[38]
  kcat/Km: 1.4e+06 M⁻¹ s⁻¹
[39]
  kcat/Km: 4.28e+07 M⁻¹ s⁻¹
[40]
  kcat/Km: 2.8e+06 M⁻¹ s⁻¹
[41]
  kcat/Km: 1100 M⁻¹ s⁻¹
